Experiments:
[1] = cytotoxicity toward MRC5 cells, same conditions without virus infection; format: cell-based; details: human
Procedure, shortened: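 Run in parallel with the antiviral CPE assay under identical conditions without virus infection. MRC5 cells were seeded at 20,000 cells/well and cultured overnight at 37 °C, 5% CO₂. Test compound diluted in assay medium was added; final DMSO 0.5%. Viability was read by CellTiter Glo. Single-point at 25 μM; CC50 by four-parameter log(inhibitor) vs response variable-slope regression.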

[2] = tested on: human coronavirus (HCoV) 229E; test: cytopathic effect; format: cell-based; details: for inhibition at 25 µM: unidentified human coronavirus, MRC5, read-out: normalized inhibition % (25 μM); for inhibition of HCoV 229E in words: 25 μM, MRC5 cells
Procedure, shortened: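 MRC5 cells were seeded at 20,000 cells/well and grown overnight at 37 °C, 5% CO₂. Test compound diluted in assay medium was added, then HCoV 229E diluted in assay medium; final DMSO 0.5%. CPE was read by CellTiter Glo. Protection at each concentration was normalized to virus-only control. Screen at 25 μM; EC50 from full dose–response by four-parameter variable-slope nonlinear regression.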

## CC(=O)OC[C@@]1(C)[C@H]2CC[C@@H]3CN(Cc4ccccc4)[C@@H](C4=CCOC4=O)C[C@H]3[C@]2(C)CC[C@H]1OC(C)=O [4a, ((2R,4aS,6aS,7R,8R,10aS,10bR)-8-Acetoxy-3-benzyl-7,10a-dimethyl-2-(2-oxo-2,5-dihydrofuran-3-yl)tetradecahydrobenzo[f]isoquinolin-7-yl)methyl Acetate]
[1]
  cytotoxicity at 3 days, 25 µM: 15.5%
[2]
  inhibition at 25 µM: 66.8%

## CC(=O)OC[C@@]1(C)[C@H]2CC[C@@H]3CN(Cc4ccc(Br)cc4)[C@@H](C4=CCOC4=O)C[C@H]3[C@]2(C)CC[C@H]1OC(C)=O [4d, ((2R,4aS,6aS,7R,8R,10aS,10bR)-8-Acetoxy-3-(4-bromobenzyl)-7,10a-dimethyl-2-(2-oxo-2,5-dihydrofuran-3-yl)tetradecahydrobenzo[f]isoquinolin-7-yl)methyl Acetate]
[1]
  cytotoxicity at 3 days, 25 µM: -3%
[2]
  inhibition at 25 µM: 110%

## CC(=O)OC[C@@]1(C)[C@H]2CC[C@@H]3CN(Cc4ccc(C(F)(F)F)cc4)[C@@H](C4=CCOC4=O)C[C@H]3[C@]2(C)CC[C@H]1OC(C)=O [4h, ((2R,4aS,6aS,7R,8R,10aS,10bR)-8-Acetoxy-7,10a-dimethyl-2-(2-oxo-2,5-dihydrofuran-3-yl)-3-(4-(trifluoromethyl)benzyl)tetradecahydrobenzo[f]isoquinolin-7-yl)methyl Acetate]
[1]
  cytotoxicity at 3 days, 25 µM: -5.4%
[2]
  inhibition at 25 µM: 119%

## CC(=O)OC[C@@]1(C)[C@H]2CC[C@@H]3CN(Cc4ccc(O)cc4)[C@@H](C4=CCOC4=O)C[C@H]3[C@]2(C)CC[C@H]1OC(C)=O [4j, ((2R,4aS,6aS,7R,8R,10aS,10bR)-8-Acetoxy-3-(4-hydroxybenzyl)-7,10a-dimethyl-2-(2-oxo-2,5-dihydrofuran-3-yl)tetradecahydrobenzo[f]isoquinolin-7-yl)methyl Acetate]
[1]
  cytotoxicity at 3 days, 25 µM: -5.2%
[2]
  inhibition at 25 µM: 55.6%

## CC(=O)OC[C@@]1(C)[C@H]2CC[C@@H]3CN(Cc4ccccc4F)[C@@H](C4=CCOC4=O)C[C@H]3[C@]2(C)CC[C@H]1OC(C)=O [4l, ((2R,4aS,6aS,7R,8R,10aS,10bR)-8-Acetoxy-3-(2-fluorobenzyl)-7,10a-dimethyl-2-(2-oxo-2,5-dihydrofuran-3-yl)tetradecahydrobenzo[f]isoquinolin-7-yl)methyl Acetate]
[1]
  CC50 at 3 days: > 100 µM
  cytotoxicity at 3 days, 25 µM: -19.5%
[2]
  inhibition at 25 µM: 148%

## CC(=O)OC[C@@]1(C)[C@H]2CC[C@@H]3CN(Cc4cccc(Cl)c4)[C@@H](C4=CCOC4=O)C[C@H]3[C@]2(C)CC[C@H]1OC(C)=O [4m, ((2R,4aS,6aS,7R,8R,10aS,10bR)-8-Acetoxy-3-(3-chlorobenzyl)-7,10a-dimethyl-2-(2-oxo-2,5-dihydrofuran-3-yl)tetradecahydrobenzo[f]isoquinolin-7-yl)methyl Acetate]
[1]
  CC50 at 3 days: > 100 µM
  cytotoxicity at 3 days, 25 µM: -13.2%
[2]
  inhibition at 25 µM: 130%

## CC(=O)OC[C@@]1(C)[C@H]2CC[C@@H]3CN(Cc4ccc(F)c(Cl)c4)[C@@H](C4=CCOC4=O)C[C@H]3[C@]2(C)CC[C@H]1OC(C)=O [4n, ((2R,4aS,6aS,7R,8R,10aS,10bR)-8-Acetoxy-3-(3-chloro-4-fluorobenzyl)-7,10a-dimethyl-2-(2-oxo-2,5-dihydrofuran-3-yl)tetradecahydrobenzo[f]isoquinolin-7-yl)methyl Acetate]
[1]
  cytotoxicity at 3 days, 25 µM: -4.9%
[2]
  inhibition at 25 µM: 102%

## CC(=O)OC[C@@]1(C)[C@H]2CC[C@@H]3CN(Cc4ccco4)[C@@H](C4=CCOC4=O)C[C@H]3[C@]2(C)CC[C@H]1OC(C)=O [4o, ((2R,4aS,6aS,7R,8R,10aS,10bR)-8-Acetoxy-3-(furan-2-ylmethyl)-7,10a-dimethyl-2-(2-oxo-2,5-dihydrofuran-3-yl)tetradecahydrobenzo[f]isoquinolin-7-yl)methyl Acetate]
[1]
  cytotoxicity at 3 days, 25 µM: -4.5%
[2]
  inhibition of HCoV 229E in words: weak inhibition effect
  inhibition at 25 µM: 58.4%

## CC(=O)OC[C@@]1(C)[C@H]2CC[C@@H]3CN(Cc4cccs4)[C@@H](C4=CCOC4=O)C[C@H]3[C@]2(C)CC[C@H]1OC(C)=O [4p, ((2R,4aS,6aS,7R,8R,10aS,10bR)-8-Acetoxy-7,10a-dimethyl-2-(2-oxo-2,5-dihydrofuran-3-yl)-3-(thiophen-2-ylmethyl)tetradecahydrobenzo[f]isoquinolin-7-yl)methyl Acetate]
[1]
  cytotoxicity at 3 days, 25 µM: 4.2%
[2]
  inhibition of HCoV 229E in words: weak inhibition effect
  inhibition at 25 µM: 26.9%

## CC(=O)OC[C@@]1(C)[C@H]2CC[C@@H]3CN(Cc4cccc5ccccc45)[C@@H](C4=CCOC4=O)C[C@H]3[C@]2(C)CC[C@H]1OC(C)=O [4q, ((2R,4aS,6aS,7R,8R,10aS,10bR)-8-Acetoxy-7,10a-dimethyl-3-(naphthalen-1-ylmethyl)-2-(2-oxo-2,5-dihydrofuran-3-yl)tetradecahydrobenzo[f]isoquinolin-7-yl)methyl Acetate]
[1]
  cytotoxicity at 3 days, 25 µM: -14.7%
[2]
  inhibition at 25 µM: 121%

## CCCN1C[C@H]2CC[C@@H]3[C@](C)(COC(C)=O)[C@H](OC(C)=O)CC[C@@]3(C)[C@@H]2C[C@@H]1C1=CCOC1=O [4r, ((2R,4aS,6aS,7R,8R,10aS,10bR)-8-Acetoxy-7,10a-dimethyl-2-(2-oxo-2,5-dihydrofuran-3-yl)-3-propyltetradecahydrobenzo[f]isoquinolin-7-yl)methyl Acetate]
[1]
  cytotoxicity at 3 days, 25 µM: -5.6%
[2]
  inhibition at 25 µM: 51.4%

## CC(=O)OC[C@@]1(C)[C@H]2CC[C@@H]3CN(CCC(C)C)[C@@H](C4=CCOC4=O)C[C@H]3[C@]2(C)CC[C@H]1OC(C)=O [4v, ((2R,4aS,6aS,7R,8R,10aS,10bR)-8-Acetoxy-3-isopentyl-7,10a-dimethyl-2-(2-oxo-2,5-dihydrofuran-3-yl)tetradecahydrobenzo[f]isoquinolin-7-yl)methyl Acetate]
[1]
  cytotoxicity at 3 days, 25 µM: 3.2%
[2]
  inhibition at 25 µM: 102%

## CC(=O)OC[C@@]1(C)[C@H]2CC[C@@H]3CN(C4CCCC4)[C@@H](C4=CCOC4=O)C[C@H]3[C@]2(C)CC[C@H]1OC(C)=O [4w, ((2R,4aS,6aS,7R,8R,10aS,10bR)-8-Acetoxy-3-cyclopentyl-7,10a-dimethyl-2-(2-oxo-2,5-dihydrofuran-3-yl)tetradecahydrobenzo[f]isoquinolin-7-yl)methyl Acetate]
[1]
  cytotoxicity at 3 days, 25 µM: -4.5%
[2]
  inhibition at 25 µM: 11.3%

## CC(=O)OC[C@@]1(C)[C@H]2CC[C@@H]3CN(C4CCCCCC4)[C@@H](C4=CCOC4=O)C[C@H]3[C@]2(C)CC[C@H]1OC(C)=O [4y, ((2R,4aS,6aS,7R,8R,10aS,10bR)-8-Acetoxy-3-cycloheptyl-7,10a-dimethyl-2-(2-oxo-2,5-dihydrofuran-3-yl)tetradecahydrobenzo[f]isoquinolin-7-yl)methyl Acetate]
[1]
  CC50 at 3 days: > 100 µM
  cytotoxicity at 3 days, 25 µM: -18.2%
[2]
  inhibition at 25 µM: 135%

## Cc1ccc(CN2C[C@H]3CC[C@@H]4[C@]5(C)COC(C)(C)O[C@@H]5CC[C@@]4(C)[C@@H]3C[C@@H]2C2=CCOC2=O)cc1 [9f, 3-((4aR,4bS,6aS,9R,10aR,10bS,12aR)-2,2,4a,10b-Tetramethyl-8-(4-methylbenzyl)tetradecahydro-4H-[1,3]dioxino[5′,4′:3,4]benzo[1,2-f]isoquinolin-9-yl)furan-2(5H)-one]
[1]
  CC50 at 3 days: > 100 µM
  cytotoxicity at 3 days, 25 µM: -1.6%
[2]
  inhibition of HCoV 229E in words: good inhibition
  inhibition at 25 µM: 100%

## CC1(C)OC[C@@]2(C)[C@H]3CC[C@@H]4CN(Cc5ccc(C(C)(C)C)cc5)[C@@H](C5=CCOC5=O)C[C@H]4[C@]3(C)CC[C@H]2O1 [9g, 3-((4aR,4bS,6aS,9R,10aR,10bS,12aR)-8-(4-(tert-Butyl)benzyl)-2,2,4a,10b-tetramethyltetradecahydro-4H-[1,3]dioxino[5′,4′:3,4]benzo[1,2-f]isoquinolin-9-yl)furan-2(5H)-one]
[1]
  cytotoxicity at 3 days, 25 µM: -0.2%
[2]
  inhibition at 25 µM: 103%

## CC1(C)OC[C@@]2(C)[C@H]3CC[C@@H]4CN(Cc5ccc([N+](=O)[O-])cc5)[C@@H](C5=CCOC5=O)C[C@H]4[C@]3(C)CC[C@H]2O1 [9h, 3-((4aR,4bS,6aS,9R,10aR,10bS,12aR)-2,2,4a,10b-Tetramethyl-8-(4-nitrobenzyl)tetradecahydro-4H-[1,3]dioxino[5′,4′:3,4]benzo[1,2-f]isoquinolin-9-yl)furan-2(5H)-one]
[1]
  cytotoxicity at 3 days, 25 µM: -4.7%
[2]
  inhibition at 25 µM: 102%

## C[C@@]12COCO[C@@H]1CC[C@]1(C)[C@@H]2CC[C@@H]2CN(Cc3cccs3)[C@@H](C3=CCOC3=O)C[C@H]21 [10d, 3-((4aR,4bS,6aS,9R,10aR,10bS,12aR)-4a,10b-Dimethyl-8-(thiophen-2-ylmethyl)tetradecahydro-4H-[1,3]dioxino[5′,4′:3,4]benzo[1,2-f]isoquinolin-9-yl)furan-2(5H)-one]
[1]
  cytotoxicity at 3 days, 25 µM: -13.4%
[2]
  inhibition at 25 µM: 58.6%

## C[C@]1(CO)[C@H]2CC[C@@H]3CN(Cc4ccccc4)[C@@H](C4=CCOC4=O)C[C@H]3[C@]2(C)CC[C@H]1O [11a, 3-((2R,4aS,6aS,7R,8R,10aS,10bR)-3-Benzyl-8-hydroxy-7-(hydroxymethyl)-7,10a-dimethyltetradecahydrobenzo[f]isoquinolin-2-yl)furan-2(5H)-one]
[1]
  cytotoxicity at 3 days, 25 µM: -4.8%
[2]
  inhibition at 25 µM: 39.7%

## C=C1CC[C@@H]2[C@](C)(CO)[C@H](O)CC[C@@]2(C)[C@@H]1C/C=C1/C(=O)OC[C@H]1O [andrographolide 1, andrographolide, reference compound]
[1]
  cytotoxicity at 3 days, 25 µM: 23.6%
[2]
  inhibition at 25 µM: 34.8%
